# OX1R antag-1 – OX1R (human) antagonism; 330,000 compounds, 1.8% hits; inhibition, % at 6.6 µM; AID 485270; OX1R-expressing cells, FRET antagonist read-out; in the data active means inhibition mostly above about 38%, no sharp cut-off; inactive means mostly below about 40%;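 further: 0% = agonist challenge alone and 100% = reference antagonist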
# V1R ag counter – V1a receptor agonism, counter-screen for OXTR agonists. P37288. activation, % at 3 µM. AID 2797. 320,000 compounds, 0.25% hits. CHO-V1R cells, Fluo-8 calcium fluorescence, agonist mode; 0% DMSO, 100% 3 nM vasopressin;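 active means activation above the mean activation of all tested compounds plus 3 SD, per screening run, cut at about 20% in these data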;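 further: signal is peak over basal fluorescence ratio across a 100 second FLIPR read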
# OXTR potentiator – potentiates the human oxytocin receptor response | P30559 | CHO-OTR cells, Fluo-8 calcium fluorescence, potentiator mode; 0% = oxytocin EC15, 100% = EC100 | activation, % at 3 µM | 320,000 compounds, 0.061% hits | AID 2445;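 active means activation above that plate's cutoff, the mean activation of tested compounds plus 3 SD, cut at about 6.6% in these data, passing the limit was not always enough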;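 further: 100% uses oxytocin at 75 nM as the full agonist control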
# Target sequence (P30559 whole entry, looked up): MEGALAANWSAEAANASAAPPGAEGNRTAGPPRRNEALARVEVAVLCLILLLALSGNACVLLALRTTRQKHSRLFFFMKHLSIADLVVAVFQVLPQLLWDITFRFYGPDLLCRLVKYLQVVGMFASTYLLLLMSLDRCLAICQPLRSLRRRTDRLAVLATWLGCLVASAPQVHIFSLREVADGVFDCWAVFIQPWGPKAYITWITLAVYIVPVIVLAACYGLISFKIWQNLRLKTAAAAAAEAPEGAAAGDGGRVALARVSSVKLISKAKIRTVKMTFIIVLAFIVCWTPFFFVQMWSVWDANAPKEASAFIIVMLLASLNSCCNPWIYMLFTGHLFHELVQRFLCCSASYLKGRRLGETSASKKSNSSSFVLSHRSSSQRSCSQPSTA
#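 Material: human OTR in CHO cells. Compound: 3.0 µM, one dose. Timing: compound 6 min at room temperature before oxytocin, 100 s read. Evaluation: % activation of max/min ratio relative to oxytocin controls. Replication: single well per compound, singlicate. Signal: Fluo-8 calcium dye fluorescence.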
# CHO parental Ca – counter-screen for OX1R antagonists: effect in parental CHO cells. parental CHO-K1, ATP-induced calcium, Fluo-8 fluorescence. inhibition, % at 5.6 µM. 330,000 compounds, 0.63% hits;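 active means inhibition above that plate's mean sample inhibition plus 3 SD, cut at about 26% in these data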;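 further: 0% = ATP-challenged DMSO wells and 100% = DMSO wells without ATP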
#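 Test system: untransfected parental CHO cell line; also added: ATP stimulus; dosing: 5.6 µM, single dose; signal: calcium-sensitive Fluo-8 fluorescence; measure: percent inhibition of ATP-evoked calcium rise, normalized to controls; benchmarks: low control ATP plus DMSO, high control DMSO only; replication: one well per compound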
# OX1R antag-2 – blocks the human orexin 1 receptor; CHO/OX1R cells, Fluo-8 calcium fluorescence, orexin A; inhibition, % at 5 µM; 330,000 compounds, 0.43% hits;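 active means inhibition above its plate's threshold, mean inhibition of all tested compounds on the plate plus 3 SD, cut at about 37% in these data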;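 further: 0% = orexin A challenge wells and 100% = SB-334867-A antagonist wells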
# OXTR ag – agonists of human oxytocin receptor | CHO-OTR cells, Fluo-8 calcium fluorescence; normalized: DMSO 0%, oxytocin 100% | activation, % at 3 µM | 320,000 compounds, 0.32% hits;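 active means activation above the mean of all tested compounds plus 3 SD, cutoff set per screening run, cut at about 20% in these data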;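 further: peak over basal fluorescence ratio from a 100 s FLIPR kinetic read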
# OXTR pot cf – confirmation of human oxytocin receptor potentiators. CHO-OTR cells, Fluo-8 calcium fluorescence, potentiation; scaled from low-dose to maximal oxytocin. AID 434985. 180 tested, under 10 active. shares compounds with OXTR potentiator. activation, % at 3 µM;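 active means mean percent activation over triplicates above a cutoff set from solvent-only control plates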;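 further: compounds tested in the presence of an EC15 dose of oxytocin; 0% = EC15 oxytocin with DMSO and 100% = EC100 oxytocin with DMSO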
# * marks the source's active call; other numbers are inactive results; nt = not tested or not shown. Hits are enriched below; roughly 2.6% of the tested compounds scored in any of these assays.
SMILES,OX1R antag-1,V1R ag counter,OXTR potentiator,CHO parental Ca,OX1R antag-2,OXTR ag,OXTR pot cf
Cc1cc(SCC(=O)c2ccc(Cl)cc2)nc(=O)[nH]1,11,2,12*,-7,-12,0,1
Cc1ccc(N(CC(=O)NCc2ccc(Cl)cc2)S(C)(=O)=O)cc1,15,0,-18,-9,-18,-1,nt
Cc1ccc(-n2ncc3c(N4CCC(C(N)=O)CC4)ncnc32)c(C)c1,16,-1,13*,-6,-13,0,-2
Cc1ccc(C)c(NC(=O)CCN2C(=O)C3CC=CCC3C2=O)c1 (stereo not given),7,1,15*,-13,-15,1,-3
O=C(N/N=C/c1cc(Br)ccc1O)C(=O)Nc1ccccc1OC(F)(F)C(F)F,31,0,-2,-9,1,1,nt
COCCNc1ccc([N+](=O)[O-])cc1C(=O)NC1CCCc2ccccc21 (stereo not given),14,-1,-6,-13,-34,-2,nt
O=C(NC(Cc1cccc(F)c1)C(=O)O)C1CCCCC1 (stereo not given),3,1,8.1*,3,-13,1,-10
O=[N+]([O-])c1ccc(C2OCCO2)cc1CS(=O)(=O)c1ccccc1,17,0,-8,-6,-16,1,nt
COC(=O)C1CC(Cl)CN1c1ncc(C(F)(F)F)cc1Cl (stereo not given),19,-1,16*,-11,-30,-3,-2
O=C(NCc1ccccn1)c1ccc(Cl)c(S(=O)(=O)Nc2ccccc2C(=O)NCc2ccccn2)c1,6,1,14*,-9,-17,-2,-5
CCOC(=O)c1cnc2cc(-c3ccc(C)cc3)nn2c1-c1ccccc1,13,1,14*,-19,-21,2,-11
O=C(NNC(=O)c1ccc(Cl)cc1Cl)c1ccncc1,2,1,4,-11,-8,0,nt
CCc1cc2c(-c3ccccc3)cc(=O)oc2cc1OC(C)C(=O)NCC1CCC(C(=O)O)CC1 (stereo not given),9,0,9.8*,-6,-24,1,-2
Cc1coc2c(C)c3oc(=O)c(CCC(=O)NCCCN4CCCC4=O)c(C)c3cc12,8,-1,12*,-22,-17,0,-4
O=C(Nc1ccncc1)Nc1cccc(Cl)c1,6,11,-7,23,4,9,nt
COc1ccccc1C(CNC(=O)c1oc2ccccc2c1C)N1CCCC1 (stereo not given),10,0,-5,-13,-24,0,nt
O=C(NC1CC1)C1CCN(S(=O)(=O)c2cc([N+](=O)[O-])ccc2Cl)CC1,16,0,2,-12,-12,0,nt
Cc1nc2ccccn2c1C(=O)N/N=C/c1ccc([N+](=O)[O-])cc1,10,-1,1,5,-15,0,nt
Cc1cc(C)cc(N(C(=O)CNC(=O)c2ccco2)C(C(=O)NC2CCCCC2)c2ccncc2)c1 (stereo not given),20,0,-5,2,-16,0,nt
Cc1nn(C(C)(C)C)c(OC(=O)c2ccco2)c1Sc1ccccc1,22,-1,-5,-7,-9,-1,nt
COCCCNC(=O)CC1C(=O)N(Cc2ccccc2)C(C)c2nc3ccccc3n21 (stereo not given),5,-1,5,-10,-9,0,nt
Cc1ccc(SCc2cc(=O)n3[nH]cnc3n2)cc1,13,-1,9.8*,-2,6,1,-4
CSc1ncccc1C(=O)OC(C)C(=O)Nc1cccc(S(=O)(=O)N2CCOCC2)c1 (stereo not given),7,-1,-5,-15,-8,-1,nt
CCOc1ccc(-c2c(C(=O)N/N=C/c3ccc(Cl)cc3)nnn2-c2nonc2N)cc1,-1,11,23*,-21,-36,7,11*
CN(C(=O)c1cccc(NC(=O)Cc2cccc([N+](=O)[O-])c2)c1)C1CCCC1,7,6,-7,-8,-22,5,nt
CCCc1cc(CNC(=O)C2CCC(=O)N(Cc3ccccc3OC)C2)on1 (stereo not given),13,0,-9,-21,-16,-1,nt
COc1ccc(NC(=O)CSc2nc3sc(C)cc3c(=O)n2C)cc1,12,2,0,0,-18,1,nt
